Measurements taken from ChEMBL document CHEMBL1149771, “Antimicrobial studies of 2,4-dichloro-5-fluorophenyl containing oxadiazoles” (2008).
In brackets after ≈: the same amount, converted by molar mass.

What was measured:
Assay type in all cases: functional
[1] = system: Candida albicans; experiment: Antifungal activity against Candida albicans at 35 degC after 48 hrs by broth dilution method
Method in brief: (§1)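 Fungal MIC by broth dilution. Two-fold serial dilutions of compound in nutrient broth were inoculated with about 1.6 × 10⁴–6 × 10⁴ c.f.u./ml. Incubation was 48 h at 35 °C. MIC was the lowest concentration arresting fungal growth.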

[2] = system: Aspergillus fumigatus; experiment: Antifungal activity against Aspergillus fumigatus at 35 degC after 48 hrs by broth dilution method; method in brief: as §1
[3] = system: Candida albicans; experiment: Antifungal activity against Candida albicans at 37 degC after 3 to 4 days by agar dilution method; details: for Activity: in the assay text read “agar diffusion method” for “agar dilution method”
Method in brief: (§2)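 Agar well diffusion for fungi, compounds in DMSO. Sabouraud agar was adjusted to pH 5.7 and lawned with a saline spore suspension (a loopful in 3 ml). Plates were dried 1 h at 37 °C, then wells were punched. Incubation was 3–4 days at 37 °C, with controls in triplicate. Inhibition zones were measured against controls, with griseofulvin as standard.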

[4] = system: Candida albicans; experiment: Antifungal activity against Candida albicans at 35 degC after 48 hrs
Method in brief: (§3)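 Fungicidal endpoint (MFC). 0.1 ml from each broth-dilution tube was spread on agar plates and c.f.u. counted after 48 h at 35 °C. MFC was the lowest concentration killing 99.9% of the inoculum.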

[5] = system: Pseudomonas aeruginosa; experiment: Antibacterial activity against Pseudomonas aeruginosa ATCC 27853 at 35 degC after 18 to 24 hrs
Method in brief: (§4)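 Bactericidal endpoint (MBC) taken from the broth-dilution MIC tubes. 0.1 ml from each tube was spread on agar plates and c.f.u. counted after 18–24 h. MBC was the lowest concentration completely killing the bacteria.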

[6] = system: Escherichia coli; experiment: Antibacterial activity against Escherichia coli ATCC 25922 at 37 degC after 24 hrs by broth dilution method; details: ATCC 25922, 24 h
Method in brief: (§5)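 Broth dilution MIC. Nutrient broth held two-fold serial dilutions of compound and was inoculated with about 5 × 10⁵ c.f.u. of actively dividing bacteria. Cultures ran 24 h at 37 °C, with growth checked visually and spectrophotometrically. MIC was the lowest concentration arresting growth. Ciprofloxacin was the standard.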

[7] = system: Pseudomonas aeruginosa; experiment: Antibacterial activity against Pseudomonas aeruginosa ATCC 27853 at 37 degC after 24 hrs by broth dilution method; details: ATCC 27853, 24 h; method in brief: as §5
[8] = system: Talaromyces marneffei; experiment: Antifungal activity against Penicillium marneffei at 35 degC after 48 hrs; method in brief: as §3
[9] = system: Escherichia coli; experiment: Antibacterial activity against Escherichia coli ATCC 25922 at 35 degC after 18 to 24 hrs; method in brief: as §4
[10] = system: Staphylococcus aureus; experiment: Antibacterial activity against Staphylococcus aureus ATCC 25923 at 37 degC after 24 hrs by broth dilution method; details: ATCC 25923, 24 h; method in brief: as §5
[11] = system: Trichophyton mentagrophytes; experiment: Antifungal activity against Trichophyton mentagrophytes at 35 degC after 48 hrs; method in brief: as §3
[12] = system: Trichophyton mentagrophytes; experiment: Antifungal activity against Trichophyton mentagrophytes at 37 degC after 3 to 4 days by agar dilution method; details: in the assay text read “agar diffusion method” for “agar dilution method”; method in brief: as §2
[13] = system: Talaromyces marneffei; experiment: Antifungal activity against Penicillium marneffei at 37 degC after 3 to 4 days by agar […] method; method in brief: as §2
[14] = system: Aspergillus fumigatus; experiment: Antifungal activity against Aspergillus fumigatus at 35 degC after 48 hrs; method in brief: as §3
[15] = system: Talaromyces marneffei; experiment: Antifungal activity against Penicillium marneffei at 35 degC after 48 hrs by broth dilution method; method in brief: as §1
[16] = system: Trichophyton mentagrophytes; experiment: Antifungal activity against Trichophyton mentagrophytes at 35 degC after 48 hrs by broth dilution method; method in brief: as §1
[17] = system: Aspergillus fumigatus; experiment: Antifungal activity against Aspergillus fumigatus at 37 degC after 3 to 4 days by agar […] method; method in brief: as §2
[18] = system: Klebsiella pneumoniae; experiment: Antibacterial activity against Klebsiella pneumoniae ATCC 25922 at 37 degC after 24 hrs by disc diffusion method
Method in brief: (§6)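 Disc diffusion on nutrient agar. Plates were spread with 1–2 × […] c.f.u./ml inoculum (0.5 McFarland). Sterile 6.25 mm filter-paper discs were soaked in a known concentration of compound and placed on the agar. Plates were inverted and incubated 24 h at 37 °C. Inhibition zones (mm) were read against solvent and growth controls, with ciprofloxacin as reference.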

[19] = system: Pseudomonas aeruginosa; experiment: Antibacterial activity against Pseudomonas aeruginosa ATCC 27853 at 37 degC after 24 hrs by disc diffusion method; method in brief: as §6
[20] = system: Staphylococcus aureus; experiment: Antibacterial activity against Staphylococcus aureus ATCC 25923 at 37 degC after 24 hrs by disc diffusion method; method in brief: as §6
[21] = system: Staphylococcus aureus; experiment: Antibacterial activity against Staphylococcus aureus ATCC 25923 at 35 degC after 18 to 24 hrs; method in brief: as §4
[22] = system: Klebsiella pneumoniae; experiment: Antibacterial activity against Klebsiella pneumoniae ATCC 25922 at 35 degC after 18 to 24 hrs; details: recultured, in the assay text read “Klebsiella pneumoniae (recultured)” for “Klebsiella pneumoniae ATCC 25922”; method in brief: as §4
[23] = system: Klebsiella pneumoniae; experiment: Antibacterial activity against Klebsiella pneumoniae ATCC 25922 at 37 degC after 24 hrs by broth dilution method; details: recultured, in the assay text read “Klebsiella pneumoniae (recultured)” for “Klebsiella pneumoniae ATCC 25922”; method in brief: as §5
[24] = system: Escherichia coli; experiment: Antibacterial activity against Escherichia coli ATCC 25922 at 37 degC after 24 hrs by disc diffusion method; method in brief: as §6

Structure (SMILES)	MIC [1] [µg/mL]	MIC [2] [µg/mL]	MIC [6] [µg/mL]	MIC [7] [µg/mL]	MIC [10] [µg/mL]	MIC [15] [µg/mL]	MIC [16] [µg/mL]	MIC [23] [µg/mL]	MFC [4] [µg/mL]	MBC [5] [µg/mL]	MFC [8] [µg/mL]	MBC [9] [µg/mL]	MFC [11] [µg/mL]	inhibition zone (IZ) [13] [mm]	MFC [14] [µg/mL]	inhibition zone (IZ) [18] [mm]	inhibition zone (IZ) [20] [mm]	MBC [21] [µg/mL]	MBC [22] [µg/mL]	inhibition zone (IZ) [24] [mm]	also measured
Cc1ccc(OCc2nnc(-c3cc(-c4cc(F)c(Cl)cc4Cl)nc4ccccc34)o2)cc1	> 100	> 100	25 (≈ 52 µM)	25 (≈ 52 µM)	12.5 (≈ 26 µM)	12.5 (≈ 26 µM)	6.25 (≈ 13 µM)	12.5 (≈ 26 µM)	> 100	50 (≈ 104 µM)	25 (≈ 52 µM)	50 (≈ 104 µM)	6.25 (≈ 13 µM)	15	> 100	15	15	100 (≈ 208 µM)	25 (≈ 52 µM)	10	Activity [3]: >100 µg/mL; inhibition zone (IZ) [12]: 17 mm; Activity [17]: >100 µg/mL; inhibition zone (IZ) [19]: 8 mm
Cc1cc(OCc2nnc(-c3cc(-c4cc(F)c(Cl)cc4Cl)nc4ccccc34)o2)ccc1Cl	> 100	12.5 (≈ 24.3 µM)	12.5 (≈ 24.3 µM)	6.25 (≈ 12.1 µM)	> 100	12.5 (≈ 24.3 µM)	> 100	> 100	> 100	25 (≈ 48.6 µM)	50 (≈ 97.1 µM)	25 (≈ 48.6 µM)	> 100	12	25 (≈ 48.6 µM)	–	–	> 100	> 100	17	Activity [3]: >100 µg/mL; Activity [12]: >100 µg/mL; inhibition zone (IZ) [17]: 15 mm; Activity [18]: >100 µg/mL; inhibition zone (IZ) [19]: 26 mm; Activity [20]: >100 µg/mL
Cc1cc(OCc2nnc(-c3cc(F)c(Cl)cc3Cl)o2)ccc1Cl	> 100	25 (≈ 64.5 µM)	12.5 (≈ 32.2 µM)	> 100	25 (≈ 64.5 µM)	25 (≈ 64.5 µM)	> 100	> 100	> 100	> 100	50 (≈ 129 µM)	100 (≈ 258 µM)	> 100	10	50 (≈ 129 µM)	12	10	50 (≈ 129 µM)	> 100	15	Activity [3]: >100 µg/mL; Activity [12]: >100 µg/mL; inhibition zone (IZ) [17]: 8 mm; Activity [19]: >100 µg/mL
Fc1cc(-c2cc(-c3nnc(COc4ccc(Cl)cc4)o3)c3ccccc3n2)c(Cl)cc1Cl	12.5 (≈ 25 µM)	6.25 (≈ 12.5 µM)	6.25 (≈ 12.5 µM)	6.25 (≈ 12.5 µM)	6.25 (≈ 12.5 µM)	6.25 (≈ 12.5 µM)	6.25 (≈ 12.5 µM)	12.5 (≈ 25 µM)	50 (≈ 99.9 µM)	25 (≈ 49.9 µM)	12.5 (≈ 25 µM)	6.25 (≈ 12.5 µM)	12.5 (≈ 25 µM)	20	25 (≈ 49.9 µM)	18	19	12.5 (≈ 25 µM)	25 (≈ 49.9 µM)	25	inhibition zone (IZ) [3]: 12 mm; inhibition zone (IZ) [12]: 15 mm; inhibition zone (IZ) [17]: 16 mm; inhibition zone (IZ) [19]: 32 mm
Cc1ccccc1OCc1nnc(-c2cc(F)c(Cl)cc2Cl)o1	12.5 (≈ 35.4 µM)	25 (≈ 70.8 µM)	6.25 (≈ 17.7 µM)	6.25 (≈ 17.7 µM)	6.25 (≈ 17.7 µM)	25 (≈ 70.8 µM)	> 100	12.5 (≈ 35.4 µM)	25 (≈ 70.8 µM)	6.25 (≈ 17.7 µM)	100 (≈ 283 µM)	25 (≈ 70.8 µM)	> 100	8	100 (≈ 283 µM)	16	19	25 (≈ 70.8 µM)	50 (≈ 142 µM)	27	inhibition zone (IZ) [3]: 15 mm; Activity [12]: >100 µg/mL; inhibition zone (IZ) [17]: 10 mm; inhibition zone (IZ) [19]: 28 mm
O=C(O)c1cn(C2CC2)c2cc(N3CCNCC3)c(F)cc2c1=O [CIPROFLOXACIN]	–	–	–	–	–	–	–	12.5 (≈ 37.7 µM)	–	12.5 (≈ 37.7 µM)	–	12.5 (≈ 37.7 µM)	–	–	–	19	22	12.5 (≈ 37.7 µM)	12.5 (≈ 37.7 µM)	27	inhibition zone (IZ) [19]: 32 mm
Cc1cc(Cl)ccc1OCc1nnc(-c2cc(F)c(Cl)cc2Cl)o1	6.25 (≈ 16.1 µM)	6.25 (≈ 16.1 µM)	6.25 (≈ 16.1 µM)	6.25 (≈ 16.1 µM)	6.25 (≈ 16.1 µM)	6.25 (≈ 16.1 µM)	6.25 (≈ 16.1 µM)	6.25 (≈ 16.1 µM)	6.25 (≈ 16.1 µM)	6.25 (≈ 16.1 µM)	6.25 (≈ 16.1 µM)	12.5 (≈ 32.2 µM)	25 (≈ 64.5 µM)	19	6.25 (≈ 16.1 µM)	19	20	6.25 (≈ 16.1 µM)	6.25 (≈ 16.1 µM)	24	inhibition zone (IZ) [3]: 28 mm; inhibition zone (IZ) [12]: 22 mm; inhibition zone (IZ) [17]: 25 mm; inhibition zone (IZ) [19]: 29 mm

The remaining compounds from weak to strong by MIC [1], led by results:

MIC [1] [µg/mL]	MIC [2] [µg/mL]	MIC [6] [µg/mL]	MIC [7] [µg/mL]	MIC [10] [µg/mL]	MIC [15] [µg/mL]	MIC [16] [µg/mL]	MIC [23] [µg/mL]	Structure (SMILES)	MFC [4] [µg/mL]	MBC [5] [µg/mL]	MFC [8] [µg/mL]	MBC [9] [µg/mL]	MFC [11] [µg/mL]	inhibition zone (IZ) [13] [mm]	MFC [14] [µg/mL]	inhibition zone (IZ) [18] [mm]	inhibition zone (IZ) [20] [mm]	MBC [21] [µg/mL]	MBC [22] [µg/mL]	inhibition zone (IZ) [24] [mm]	also measured
6.25 (≈ 13 µM)	> 100	12.5 (≈ 26 µM)	> 100	12.5 (≈ 26 µM)	> 100	6.25 (≈ 13 µM)	> 100	Cc1ccccc1OCc1nnc(-c2cc(-c3cc(F)c(Cl)cc3Cl)nc3ccccc23)o1	25 (≈ 52 µM)	> 100	> 100	25 (≈ 52 µM)	12.5 (≈ 26 µM)	–	> 100	–	12	25 (≈ 52 µM)	> 100	12	inhibition zone (IZ) [3]: 25 mm; inhibition zone (IZ) [12]: 18 mm; Activity [13]: >100 µg/mL; Activity [17]: >100 µg/mL; Activity [18]: >100 µg/mL; Activity [19]: >100 µg/mL
6.25 (≈ 11.7 µM)	6.25 (≈ 11.7 µM)	6.25 (≈ 11.7 µM)	6.25 (≈ 11.7 µM)	6.25 (≈ 11.7 µM)	6.25 (≈ 11.7 µM)	6.25 (≈ 11.7 µM)	12.5 (≈ 23.4 µM)	Fc1cc(-c2cc(-c3nnc(COc4ccc(Cl)cc4Cl)o3)c3ccccc3n2)c(Cl)cc1Cl	6.25 (≈ 11.7 µM)	12.5 (≈ 23.4 µM)	6.25 (≈ 11.7 µM)	12.5 (≈ 23.4 µM)	25 (≈ 46.7 µM)	19	12.5 (≈ 23.4 µM)	17	20	6.25 (≈ 11.7 µM)	12.5 (≈ 23.4 µM)	26	inhibition zone (IZ) [3]: 29 mm; inhibition zone (IZ) [12]: 21 mm; inhibition zone (IZ) [17]: 27 mm; inhibition zone (IZ) [19]: 30 mm
6.25 (≈ 17.7 µM)	6.25 (≈ 17.7 µM)	–	–	–	6.25 (≈ 17.7 µM)	6.25 (≈ 17.7 µM)	–	COC1=CC(=O)C[C@@H](C)[C@]12Oc1c(Cl)c(OC)cc(OC)c1C2=O [GRISEOFULVIN]	12.5 (≈ 35.4 µM)	–	12.5 (≈ 35.4 µM)	–	12.5 (≈ 35.4 µM)	20	12.5 (≈ 35.4 µM)	–	–	–	–	–	inhibition zone (IZ) [3]: 30 mm; inhibition zone (IZ) [12]: 24 mm; inhibition zone (IZ) [17]: 27 mm
